Reference: ChEMBL document CHEMBL3045051 (Med Chem Res, 2011)
The source made the active and inactive calls. The rule behind the calls is not given here.

Columns and labels:
[1] = system: Feline coronavirus; test: Antiviral activity against Feline coronavirus infected feline kidney crandell cells assessed as inhibition of virus-induced cytopathicity; assay type: functional, organism-based
Method in brief: (§1)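 Confluent monolayers (feline kidney Crandell, Vero, HEL or HeLa, as named for each virus) were infected with 100 CCID50 of virus and allowed to adsorb for 1 h. Unbound virus was then removed, and cultures were incubated with test compound in serial dilutions (200, 40, 8 … µM). Cytopathicity was scored once untreated infected controls reached complete cytopathic effect.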

[2] = system: Human respirovirus 3; test: Antiviral activity against Human parainfluenza virus 3 infected Vero cells assessed as inhibition of virus-induced cytopathicity; assay type: functional, organism-based; method in brief: as §1
[3] = system: Sindbis virus; test: Antiviral activity against Sindbis virus infected Hela cells assessed as inhibition of virus-induced cytopathicity; assay type: functional, organism-based
[4] = system: Coxsackievirus B4; test: Antiviral activity against Human coxsackievirus B4 infected human HeLa cells assessed as inhibition of virus-induced cytopathicity; assay type: functional, organism-based; method in brief: as §1
[5] = target: T1, Seed linoleate 13S-lipoxygenase-1 (Glycine max) (UniProt P08170); test: Inhibition of Glycine max (soybean) lipoxygenase using sodium linoleate as substrate at 1 X 10^-4
T1 sequence (whole entry): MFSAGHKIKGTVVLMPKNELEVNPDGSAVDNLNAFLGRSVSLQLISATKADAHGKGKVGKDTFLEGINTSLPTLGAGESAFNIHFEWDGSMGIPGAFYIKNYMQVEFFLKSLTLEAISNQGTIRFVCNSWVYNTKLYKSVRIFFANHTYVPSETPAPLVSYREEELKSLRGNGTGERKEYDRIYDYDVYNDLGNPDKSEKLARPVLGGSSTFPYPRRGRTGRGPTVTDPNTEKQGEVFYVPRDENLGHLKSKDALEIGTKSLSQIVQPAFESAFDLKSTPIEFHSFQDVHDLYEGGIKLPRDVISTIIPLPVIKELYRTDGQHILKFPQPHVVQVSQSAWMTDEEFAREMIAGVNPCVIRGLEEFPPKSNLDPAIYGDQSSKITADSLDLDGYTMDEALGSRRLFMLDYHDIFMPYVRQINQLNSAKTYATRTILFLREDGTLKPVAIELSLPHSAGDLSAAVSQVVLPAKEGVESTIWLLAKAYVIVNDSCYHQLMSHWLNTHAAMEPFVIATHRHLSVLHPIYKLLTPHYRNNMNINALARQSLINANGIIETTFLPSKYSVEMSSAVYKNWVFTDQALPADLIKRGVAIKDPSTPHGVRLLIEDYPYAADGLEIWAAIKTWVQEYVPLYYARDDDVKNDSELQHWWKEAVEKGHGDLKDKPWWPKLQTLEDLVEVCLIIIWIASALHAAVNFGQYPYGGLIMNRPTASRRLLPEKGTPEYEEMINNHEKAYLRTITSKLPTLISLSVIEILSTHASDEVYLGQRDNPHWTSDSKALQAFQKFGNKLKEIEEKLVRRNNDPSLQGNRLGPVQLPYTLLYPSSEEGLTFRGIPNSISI

[6] = system: Vesicular stomatitis virus; test: Antiviral activity against Vesicular stomatitis virus infected HEL cells assessed as inhibition of virus-induced cytopathicity; assay type: functional, organism-based
[7] = system: Mammalian orthoreovirus 1; test: Antiviral activity against Mammalian orthoreovirus 1 infected VERO cells assessed as inhibition of virus-induced cytopathicity; assay type: functional, organism-based; method in brief: as §1
[8] = system: Punta Toro virus; test: Antiviral activity against Punta Toro virus infected Hela cells assessed as inhibition of virus-induced cytopathicity; assay type: functional, organism-based
[9] = system: Coxsackievirus B4; test: Antiviral activity against Human coxsackievirus B4 infected VERO cells assessed as inhibition of virus-induced cytopathicity; assay type: functional, organism-based; method in brief: as §1
[10] = Antioxidant activity assessed as inhibition of AAPH-induced lipid peroxidation at 1 X 10^-5 M; assay type: functional
[11] = Antioxidant activity assessed as inhibition of AAPH-induced lipid peroxidation at 1 X 10^-4 M; assay type: functional
[12] = system: Human alphaherpesvirus 2; test: Antiviral activity against Human herpesvirus 2 strain G infected human HEL cells assessed as inhibition of virus-induced cytopathicity; assay type: functional, organism-based; method in brief: as §1
[13] = system: Vaccinia virus; test: Antiviral activity against Vaccinia virus infected human HEL cells assessed as inhibition of virus-induced cytopathicity; assay type: functional, organism-based; conditions: Orthopoxvirus vaccinia
[14] = system: Human alphaherpesvirus 1; test: Antiviral activity against […] 1 KOS infected in human HEL cells assessed as inhibition of virus-induced cytopathicity; assay type: functional, organism-based; method in brief: as §1
[15] = system: Respiratory syncytial virus; test: Antiviral activity against Respiratory syncytial virus infected human HeLa cells assessed as inhibition of virus-induced cytopathicity; assay type: functional, organism-based; method in brief: as §1
[16] = system: Radical scavenging activity; test: Antioxidant activity assessed as DPPH radical scavenging activity at 1 X 10^-4 M after 60 min; assay type: functional
Method in brief: (§2)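 Test compound was mixed with DPPH (0.05 and 0.1 mM) in ethanol. Absorbance at 517 nm was read after 20 and 60 min and compared with the NDGA standard, with ethanol as control. Each experiment was run at least in triplicate, and the SD of absorbance was <10% of the mean.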

[17] = system: Influenza A virus; test: Antiviral activity against Unidentified Influenza A virus (H1N2) infected MDCK cells assessed as inhibition of virus-induced cytopathicity; assay type: functional, organism-based
[18] = system: Radical scavenging activity; test: Antioxidant activity assessed as DPPH radical scavenging activity at 5 X 10^-5 M after 60 min; assay type: functional; method in brief: as §2
[19] = system: Radical scavenging activity; test: Antioxidant activity assessed as DPPH radical scavenging activity at 5 X 10^-5 M after 20 min; assay type: functional; method in brief: as §2
[20] = system: Radical scavenging activity; test: Antioxidant activity assessed as DPPH radical scavenging activity at 1 X 10^-4 M after 20 min; assay type: functional; method in brief: as §2
[21] = system: Vesicular stomatitis virus; test: Antiviral activity against Vesicular stomatitis virus infected Hela cells assessed as inhibition of virus-induced cytopathicity; assay type: functional, organism-based

SMILES	Activity [1]	Activity [2]	Activity [3]	Activity [4]	Activity [6]	Activity [7]	Activity [8]	Activity [9]	inhibition [11] [%]	Activity [12]	Activity [13]	Activity [14]	Activity [15]	inhibition [16]	Activity [17]	Activity ([17]; H1N1)	inhibition [18] [%]	inhibition [19]	inhibition [20]	Activity [21]	other results
CC(C(=O)N1CCCC1)c1cccc(C(OC(=O)N2CCCC2)c2ccccc2)c1 (centres undefined)	inactive	inactive	inactive	inactive	inactive	inactive	inactive	inactive	77.2	inactive	inactive	inactive	inactive	2.7%	inactive	inactive	6.5	5.7%	2.6%	inactive	inhibition [5]: 12.7%; inhibition [10]: 16.4%
O=C(O)/C=C/c1ccc(O)c(O)c1	inactive	inactive	inactive	inactive	inactive	inactive	inactive	inactive		inactive	inactive	inactive	inactive		inactive	inactive				inactive	
CC(C(=O)NOCc1ccccc1)c1cccc(C(OC(=O)NOCc2ccccc2)c2ccccc2)c1 (centres undefined)	inactive	inactive	inactive	inactive	inactive	inactive	inactive	inactive	99.3	inactive	inactive	inactive	inactive	inactive	inactive	inactive	5.6	3.4%	inactive	inactive	inhibition [5]: 40.8%; inhibition [10]: 49.2%
Cc1c(C)c2c(c(C)c1O)CCC(C)(C(=O)O)O2 (centres undefined)	inactive	inactive	inactive	inactive	inactive	inactive	inactive	inactive	63	inactive	inactive	inactive	inactive		inactive	inactive				inactive	
CC(C(=O)NC1CCCCC1)c1cccc(C(OC(=O)NC2CCCCC2)c2ccccc2)c1 (centres undefined)	inactive	inactive	inactive	inactive	inactive	inactive	inactive	inactive	96.1	inactive	inactive	inactive	inactive	inactive	inactive	inactive	3.1	2%	inactive	inactive	inhibition [5]: 22.7%; inhibition [10]: 5.4%
CONC(=O)OC(c1ccccc1)c1cccc(C(C)C(=O)NOC)c1 (centres undefined)	inactive	inactive	inactive	inactive	inactive	inactive	inactive	inactive	61	inactive	inactive	inactive	inactive	3.2%	inactive	inactive	4.1	inactive	1.8%	inactive	inhibition [5]: 26.9%; inhibition [10]: 2.5%
CC(C(=O)NCCc1ccccc1)c1cccc(C(OC(=O)NCCc2ccccc2)c2ccccc2)c1 (centres undefined)	inactive	inactive	inactive	inactive	inactive	inactive	inactive	inactive	99	inactive	inactive	inactive	inactive	2.2%	inactive	inactive	8.5	3.6%	inactive	inactive	inhibition [5]: 18.9%; inhibition [10]: 22.5%
CC(Cc1ccc(O)c(O)c1)C(C)Cc1ccc(O)c(O)c1 (centres undefined)	inactive	inactive	inactive	inactive	inactive	inactive	inactive	inactive		inactive	inactive	inactive	inactive	97%	inactive	inactive	83	81%	93%	inactive	
CC(C(=O)N1CCCCC1)c1cccc(C(OC(=O)N2CCCCC2)c2ccccc2)c1 (centres undefined)	inactive	inactive	inactive	inactive	inactive	inactive	inactive	inactive	97.4	inactive	inactive	inactive	inactive	4.3%	inactive	inactive	10	8.6%	1.7%	inactive	inhibition [5]: inactive; inhibition [10]: 25.5%
CCONC(=O)OC(c1ccccc1)c1cccc(C(C)C(=O)NOCC)c1 (centres undefined)	inactive	inactive	inactive	inactive	inactive	inactive	inactive	inactive	54.5	inactive	inactive	inactive	inactive	1.1%	inactive	inactive	3.7	2.5%	2.3%	inactive	inhibition [5]: 22.3%; inhibition [10]: inactive
